Consider two molecules from ChEMBL document CHEMBL1132485, “Synthesis and biological evaluation of a potent E-selectin antagonist” (J Med Chem, 1999).

For assay [1], the target named is T1, E-selectin (Homo sapiens, UniProt P16581).
T1 sequence (P16581 whole entry): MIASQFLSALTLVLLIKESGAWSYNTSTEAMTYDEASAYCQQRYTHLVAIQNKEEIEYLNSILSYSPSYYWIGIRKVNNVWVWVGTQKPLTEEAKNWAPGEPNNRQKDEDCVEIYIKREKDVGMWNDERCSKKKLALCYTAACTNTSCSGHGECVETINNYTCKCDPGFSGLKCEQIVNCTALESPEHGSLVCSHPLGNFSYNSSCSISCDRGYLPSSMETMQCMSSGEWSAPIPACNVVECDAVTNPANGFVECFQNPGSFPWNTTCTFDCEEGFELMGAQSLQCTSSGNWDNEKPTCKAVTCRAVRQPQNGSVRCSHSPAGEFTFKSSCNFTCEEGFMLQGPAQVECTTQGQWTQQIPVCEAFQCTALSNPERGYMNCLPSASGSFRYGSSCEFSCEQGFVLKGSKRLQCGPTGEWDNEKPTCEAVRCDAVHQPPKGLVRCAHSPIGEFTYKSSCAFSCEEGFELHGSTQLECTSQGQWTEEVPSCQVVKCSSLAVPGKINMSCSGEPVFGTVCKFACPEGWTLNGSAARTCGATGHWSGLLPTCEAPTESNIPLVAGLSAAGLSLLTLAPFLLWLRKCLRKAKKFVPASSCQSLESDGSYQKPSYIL
The assay is described as follows: In vitro inhibitory activity against Selectin E measured by sLex(static cell free ligand binding assay). The procedure, abridged:
(§1)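 Cell-free competitive binding assay in which immobilized E-selectin is incubated with a multivalent polylysine/sialyl Lewis^a conjugate and then treated with test compounds. The sLe^x tetrasaccharide is run as a reference on every plate. Relative IC50 is IC50(test)/IC50(sLe^x) from the same plate. Data come from three separate assays.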

The species entered for the next assay is Mus musculus. The assay is described as follows: Inhibitory effect in a thioglycollate induced peritonitis model of acute inflammation in mice. The class given is functional.
The target of assay [2] is T2, E-selectin (Homo sapiens) (UniProt P16581).
T2 sequence (whole entry): T1 sequence (P16581 whole entry)
The assay is described as follows: Ratio of IC50 of compound to IC50 of sLex. The class given is functional. The procedure, abridged:
as §1

For assay [3], the target named is T1, E-selectin. Kind of assay: In vitro inhibitory activity against Selectin E. The procedure, abridged:
as §1

Values joined by “and” are separate entries in the source; they are usually repeats but may differ in a detail not shown here. Equal entries are not always repeated.

In general, IC50 refers to the concentration at which inhibition is half-maximal. In the case of `COC(=O)CCCCCCCCO[C@@H]1C[C@@H](CO)[C@@H](O[C@@H]2O[C@@H](O)[C@H](O)[C@H](O[C@]3(C(=O)O)C[C@@H](O)[C@@H](NC(C)=O)[C@H]([C@H](O)[C@H](O)CO)O3)[C@@H]2O)[C@H](O[C@@H]2O[C@@H](C)[C@@H](O)[C@H](O)[C@@H]2O)[C@@H]1NC(C)=O`, on E-selectin [1], the IC50 was 1.18 mM and 0.889 mM and 1.31 mM and 1.13 mM.

The ED50 is the dose that gives a 50% effect, or the effect in half of the subjects. Low values mean an effect at a small dose, high ones a need for a large dose. For the molecule `C[C@@H]1O[C@@H](O[C@@H]2[C@H](CO)OCC[C@H]2O[C@@H]2O[C@@H](CO)[C@H](O)C(O[C@@H](CC3CCCCC3)C(=O)[O-])[C@@H]2O)[C@@H](O)[C@@H](O)[C@@H]1O.[Na+]` (some centres undefined), the ED50 in the assay listed under Mus musculus stood at 15 mg/kg. The Relative IC50 in assay [2] is 0.031 [middle of 4 runs]. The 50% inhibitory concentration (IC50) against E-selectin [3] was 33 µM and 24 µM and 51 µM and 36 µM.
